Like-named read-outs stand apart in the source and are kept apart here. Marks after values point to notes of the source that are not given here.
Assays:
[1] = test system: P388 mouse lymphocytic leukemia cells; details: cited from earlier work; for ED50: taken from a previous report
[2] = VT-1H NMR quantification of the square/folded conformational equilibrium; type: physicochemical; details: CH3CN-d3, calculated from ΔG° = ΔH° − TΔS° with van't Hoff parameters
How it was run: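 Peptide at about 5.0 mM in CH3CN-d3, with shifts referenced to internal […] (0.00 ppm). Protons assigned by 2D-COSY and ROESY (500 ms mixing time). ΔH° and ΔS° came from a linear van't Hoff plot of ln K versus 1/T, and ΔG° at 298 K was then calculated from these parameters.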

Substance	ED50 ([1]; P388 cells)	ΔG° at 298 K (conformational free energy, square to folded form) [2] [kcal/mol]	cytotoxicity (in words) ([1]; P388 cells, folded reference peptide)	cytotoxicity (in words) [1]
Ascidiacyclamide [Peptide 1]	10.5 ^a μg mL^−1	0.523		
cyclo(-Ile-alloThr-D-Val-Thz-)2 (head to tail) [dASC]	>100 ^h μg mL^−1		no cytotoxicity	no cytotoxicity

Source: article PMC9056700 (RSC Advances, 2020)
